Publication PMC2766535 (Journal of separation science, 2009)
pKd: −log10 of the molar value.

target: human serum albumin (HSA) (Homo sapiens, UniProt P02768); assay: frontal analysis, high-performance affinity chromatography on immobilized HSA; type: binding
In short: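 Fatty-acid-free HSA immobilized by Schiff base on diol silica (40 (± 2) mg HSA/g silica), packed in a 5 cm × 2.1 mm i.d. column. A column without HSA corrected for non-specific binding. Test compound (0.5 µM to 30 µM) in pH 7.4, 0.067 M potassium phosphate was applied at 0.5 mL/min, 37°C, until plateau. Detection at 260 nm; mean breakthrough times were used.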

human serum albumin (HSA), sequence (P02768 25-609): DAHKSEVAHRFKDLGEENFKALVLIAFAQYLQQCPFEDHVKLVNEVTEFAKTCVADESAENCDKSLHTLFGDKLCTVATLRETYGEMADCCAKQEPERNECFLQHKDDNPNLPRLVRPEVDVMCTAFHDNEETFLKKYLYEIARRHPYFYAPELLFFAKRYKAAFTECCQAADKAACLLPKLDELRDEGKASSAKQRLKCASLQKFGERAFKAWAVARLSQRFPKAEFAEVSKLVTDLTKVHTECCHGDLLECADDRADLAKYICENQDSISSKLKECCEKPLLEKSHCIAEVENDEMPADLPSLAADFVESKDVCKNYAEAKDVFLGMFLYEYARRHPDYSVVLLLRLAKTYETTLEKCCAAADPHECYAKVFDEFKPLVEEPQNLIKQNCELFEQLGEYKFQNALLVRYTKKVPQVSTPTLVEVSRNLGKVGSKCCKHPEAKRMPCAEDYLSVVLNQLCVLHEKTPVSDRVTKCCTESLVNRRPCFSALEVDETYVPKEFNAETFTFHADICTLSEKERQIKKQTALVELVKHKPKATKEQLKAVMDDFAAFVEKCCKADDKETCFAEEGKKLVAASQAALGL

| pKd | SMILES |
| --- | --- |
| 4.72 | Cc1c[nH]c2ccccc12 [3-Methylindole] |
| 5.99 | O=C(O)CCCc1c[nH]c2ccccc12 [Indole-3-butyric acid] |
| 5.08 | OCc1c[nH]c2ccccc12 [Indole-3-methanol] |
| 5.04 | O=C(O)CCc1c[nH]c2ccccc12 [Indole-3-propionic acid] |
| 4.89 | CC(=O)c1c[nH]c2ccccc12 [3-Acetylindole] |
